According to ChEMBL document CHEMBL1157029, “Synthesis, characterization and in vitro pharmacology of novel pregabalin derivatives” (Eur J Med Chem, 2010):

Assays:
[1] = species: Rattus norvegicus; test: Inhibition of [3H]gabapentin binding to voltage gated calcium channel alpha2delta from rat cerebral cortex at 10 uM by scintillation counting; assay type: tissue-based
Outline: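 Single test concentration, in duplicate. Membranes were incubated 60 min at 22 °C with 10 nM [3H]gabapentin in 10 mM Hepes/Tris pH 7.4. Nonspecific binding was defined with excess unlabelled gabapentin, and filters were counted by scintillation. Compound came from DMSO stock with a final 100-fold dilution in the well. Result given as % inhibition of control specific binding.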

[2] = Displacement of [3H]gabapentin binding to voltage gated calcium channel alpha2delta from rat cerebral cortex by scintillation counting; assay type: tissue-based
Outline: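 Membranes were incubated 60 min at 22 °C with 10 nM [3H]gabapentin ± test compound in 10 mM Hepes/Tris pH 7.4. Nonspecific binding was taken with excess unlabelled gabapentin. Filter-bound radioactivity was counted by scintillation. Compounds were diluted from DMSO stocks, 100-fold into the well. Duplicates. IC50 came from a competition curve of specific binding; gabapentin was the reference in each run.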

Compound	inhibition [1] [%]	IC50 [2] [µM]	Ki [2] [µM]
CC(C)C[C@H](CN)CC(=O)N[C@@H]1O[C@H](CO)[C@@H](O)[C@H](O)[C@H]1O	17	–	–
CC(C)C[C@H](CN)CC(=O)N[C@H]1C(O)O[C@H](CO)[C@H](O)[C@@H]1O (some centres undefined)	9	–	–
CC(C)C[C@H](CN)CC(=O)O	92	–	–
CC(C)C[C@H](CN)CC(=O)N[C@@H]1C(O)O[C@H](CO)[C@@H](O)[C@@H]1O (some centres undefined)	14	–	–
CC(C)C[C@H](CN)CC(=O)NCCc1c[nH]c2ccc(O)cc12	51	13	11
CC(C)C[C@H](CN)CC(=O)N[C@H]1C(O)O[C@H](CO)[C@@H](O)[C@@H]1O (some centres undefined)	18	–	–
CC(C)C[C@H](CN)CC(=O)NCCc1c[nH]c2ccccc12	18	–	–
